One assay has as its system NCI-H520. Put plainly: Antiproliferative activity against human FGFR1-amplified NCI-H520 cells after 7 days by SRB assay. Conditions: NCI-H520, 168 h. On the technique in general: In SRB staining, fixed cells bind dye roughly in proportion to their protein.
Another assay deals with SW780. Put plainly: Antiproliferative activity against human FGFR3-amplified SW780 cells after 5 days by SRB assay. Conditions: SW780, 120 h.
The nature of assay [1]: Antiproliferative activity against human FGFR2-amplified SUM52 cells after 5 days by SRB assay. The settings on record: SUM52, 120 h.
Assay [2] deals with Fibroblast growth factor receptor 3 (Homo sapiens, UniProt P22607). Put plainly: Inhibition of human recombinant His-tagged FGFR3 cytoplasmic domain (399 to 806 residues) expressed in baculovirus using Tyr-4 peptide after 1 hr by FRET-based Z'-Lyte assay.
Fibroblast growth factor receptor 3, sequence (P22607 whole entry, the tested form may be a part): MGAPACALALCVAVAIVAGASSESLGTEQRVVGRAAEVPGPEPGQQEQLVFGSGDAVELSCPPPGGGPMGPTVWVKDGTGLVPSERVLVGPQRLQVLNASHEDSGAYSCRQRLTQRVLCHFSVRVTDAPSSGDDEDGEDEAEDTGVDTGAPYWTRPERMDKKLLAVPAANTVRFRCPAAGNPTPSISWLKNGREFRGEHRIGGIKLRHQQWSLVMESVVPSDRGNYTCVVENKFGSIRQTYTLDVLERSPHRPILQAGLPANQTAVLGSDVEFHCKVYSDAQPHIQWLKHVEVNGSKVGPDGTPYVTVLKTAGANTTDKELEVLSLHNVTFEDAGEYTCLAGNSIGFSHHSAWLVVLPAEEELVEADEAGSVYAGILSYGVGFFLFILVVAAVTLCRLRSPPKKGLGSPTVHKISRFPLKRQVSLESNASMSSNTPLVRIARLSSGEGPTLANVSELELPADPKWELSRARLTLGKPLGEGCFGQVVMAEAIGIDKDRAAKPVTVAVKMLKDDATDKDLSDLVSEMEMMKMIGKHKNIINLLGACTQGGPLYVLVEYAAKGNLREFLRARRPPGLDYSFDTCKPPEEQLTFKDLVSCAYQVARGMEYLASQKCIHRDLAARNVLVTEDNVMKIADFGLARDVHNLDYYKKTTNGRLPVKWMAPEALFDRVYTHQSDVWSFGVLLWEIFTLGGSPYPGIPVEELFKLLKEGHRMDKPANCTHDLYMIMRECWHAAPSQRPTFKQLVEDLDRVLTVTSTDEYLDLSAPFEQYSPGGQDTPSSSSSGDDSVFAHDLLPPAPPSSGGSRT
Assay [3] has as its target Fibroblast growth factor receptor 4 (Homo sapiens, UniProt P22455). Put plainly: Inhibition of human recombinant His-tagged FGFR4 cytoplasmic domain ([…] residues) expressed in baculovirus using Tyr-4 peptide after 1 hr by FRET-based Z'-Lyte assay.
For another assay, the system named is L02. Nature of the assay: Cytotoxicity against human HL7702 cells assessed as cell viability after 72 hrs by CCK-8 assay. The format is cell-based. The settings on record: L02, 72 h. Put shortly:
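Log-phase HL7702 cells were plated at ~3000 cells/well and treated 24 h later with compound or vehicle for 72 h. CCK-8 was added for 3 h and OD450 minus OD650 measured. Viability = (As−Ac)/(Ab−Ac)×100, with Ac a cell-free blank and Ab the vehicle control.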
A general note: Tetrazolium dyes change colour on reduction, which living cells bring about.

Another assay concerns PC-9. Put plainly: Antiproliferative activity against human PC9 cells after 5 days by SRB assay. The format is functional, cell-based. Conditions: PC-9, 120 h. An outline of the steps:
(§1)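 Grown in α-MEM + 5% FBS at 37 °C, 5% CO2. Seeding per well: 3000 (H661), 1000 (PC9), 400 (H460, H1299), attached overnight. Cells were dosed with a 3-fold serial dilution from DMSO stocks for 5 days. Then cold TCA fixation, 0.4% SRB staining, solubilisation in 10 mM Tris pH 10.5, absorbance at 490 nm. IC50 was derived from the curves.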

For the next assay, the system named is NCI-H661. Nature of the assay: Antiproliferative activity against human NCI-H661 cells after 5 days by SRB assay. Conditions: NCI-H661, 120 h. The class given is functional, cell-based. An outline of the steps: as §1
Another assay has as its system NCI-H460. Put plainly: Antiproliferative activity against human NCI-H460 cells after 5 days by SRB assay. The format is functional, cell-based. The settings on record: NCI-H460, 120 h. An outline of the steps: as §1
Another assay concerns NCI-H1299. Nature of the assay: Antiproliferative activity against human NCI-H1299 cells after 5 days by SRB assay. The class given is functional, cell-based. Conditions: NCI-H1299, 120 h. Put shortly: as §1

Each structure is given as a SMILES string.

Fibroblast growth factor receptor 4, sequence (P22455 whole entry, the tested form may be a part): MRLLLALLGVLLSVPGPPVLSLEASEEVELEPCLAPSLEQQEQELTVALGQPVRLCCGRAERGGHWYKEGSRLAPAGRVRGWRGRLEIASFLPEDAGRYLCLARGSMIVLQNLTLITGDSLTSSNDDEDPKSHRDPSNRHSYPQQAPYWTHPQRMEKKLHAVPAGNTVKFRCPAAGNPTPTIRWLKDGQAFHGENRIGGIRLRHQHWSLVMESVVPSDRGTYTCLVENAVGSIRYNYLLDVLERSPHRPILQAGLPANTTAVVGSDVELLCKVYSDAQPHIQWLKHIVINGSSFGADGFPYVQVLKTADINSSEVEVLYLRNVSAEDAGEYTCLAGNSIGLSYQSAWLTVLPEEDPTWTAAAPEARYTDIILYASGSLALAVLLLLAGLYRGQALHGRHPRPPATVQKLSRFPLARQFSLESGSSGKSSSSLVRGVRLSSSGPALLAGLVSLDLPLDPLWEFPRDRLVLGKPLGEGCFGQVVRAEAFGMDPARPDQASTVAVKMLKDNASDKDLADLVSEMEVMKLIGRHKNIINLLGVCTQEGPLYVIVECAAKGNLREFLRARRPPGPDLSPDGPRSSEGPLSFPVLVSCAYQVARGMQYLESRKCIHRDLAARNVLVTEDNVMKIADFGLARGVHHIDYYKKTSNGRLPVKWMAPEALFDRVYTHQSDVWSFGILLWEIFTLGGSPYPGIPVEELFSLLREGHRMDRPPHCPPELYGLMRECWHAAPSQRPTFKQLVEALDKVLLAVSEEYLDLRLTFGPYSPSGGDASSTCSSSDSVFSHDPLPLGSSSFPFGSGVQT

As for `COc1ccccc1Nc1ncc2c(n1)N(C1CCN(C(=O)/C=C/CN(C)C)CC1)C(=O)N(c1c(Cl)c(OC)cc(OC)c1Cl)C2`, the results for the IC50 (with NCI-H520; with SW780; in [1]) were 39.8 nM, 27.5 nM and 3.3 nM, respectively.

For the compound `CCN(CC)CCCCNc1ncc2cc(-c3cc(OC)cc(OC)c3)c(NC(=O)NC(C)(C)C)nc2n1` [PD-173074], the IC50 in the assay on SW780 amounted to 84.3 nM; in assay [1] it was 12.3 nM.

`COc1cc(OC)c(Cl)c(N2Cc3cnc(NC4CCOCC4)nc3N(C3CCN(C(=O)/C=C/CN(C)C)CC3)C2=O)c1Cl`: the IC50 in the assay with NCI-H520 came out at 7.82 nM; with SW780 it was 3.34 nM; in [1], 0.57 nM.

`COc1cccc(Nc2ncc3c(n2)N(C2CCN(C(=O)/C=C/CN(C)C)CC2)C(=O)N(c2c(Cl)c(OC)cc(OC)c2Cl)C3)c1`: the IC50 turned out to be 19.3 nM in the assay on NCI-H520, 5.4 nM in the assay on SW780 and 1 nM in [1].

For the compound `COc1cc(OC)c(Cl)c(N2Cc3cnc(N(C)C)nc3N(C3CCN(C(=O)/C=C/CN(C)C)CC3)C2=O)c1Cl`, the IC50 in [2] was above 1000 nM; in assay [3] it was above 1000 nM; in the assay on NCI-H520, 2420 nM; with SW780 it was 570 nM; in [1], 224 nM.

For the compound `COc1cc(OC)c(Cl)c(N2Cc3cnc(Nc4ccccc4)nc3N(C3CCN(C(=O)/C=C/CN(C)C)CC3)C2=O)c1Cl`, the half-inhibitory concentration (IC50) in the assay with NCI-H520 is 4.14 nM; in the assay with SW780, 9.73 nM; in the assay with L02, 1890 nM; in assay [1], 0.65 nM; in the assay with PC-9, 1260 nM; in the assay with NCI-H661, 2750 nM. Also, the IC50 was determined as 1400 nM in the assay on NCI-H460 and 2480 nM with NCI-H1299.

`COc1cc(OC)c(Cl)c(N2Cc3cnc(Nc4cccc(C)c4)nc3N(C3CCN(C(=O)/C=C/CN(C)C)CC3)C2=O)c1Cl`: the IC50 worked out at 5.3 nM in the assay with NCI-H520, 15.1 nM in the assay on SW780 and 1.1 nM in [1].

For `COc1cc(OC)c(Cl)c(N2Cc3cnc(NC4CCCCC4)nc3N(C3CCN(C(=O)/C=C/CN(C)C)CC3)C2=O)c1Cl`, the results for the IC50 (with NCI-H520; in the assay on SW780; in [1]) were 13.6 nM, 14.5 nM and 0.84 nM, respectively.

On to `COc1cc(OC)c(Cl)c(N2Cc3cnc(NC(C)C)nc3N(C3CCN(C(=O)/C=C/CN(C)C)CC3)C2=O)c1Cl`, for which the results for the IC50 (in the assay with NCI-H520; in the assay on SW780; in assay [1]) were 4.91 nM, 12.3 nM and 0.65 nM, respectively.

`CNc1ncc2c(n1)N(C1CCN(C(=O)/C=C/CN(C)C)CC1)C(=O)N(c1c(Cl)c(OC)cc(OC)c1Cl)C2`: the IC50 in the assay on NCI-H520 came to 56.2 nM; in the assay with SW780, 5.2 nM; in assay [1], 2 nM.

As for `COc1cc(OC)c(Cl)c(N2Cc3cnc(Nc4cccc(F)c4)nc3N(C3CCN(C(=O)/C=C/CN(C)C)CC3)C2=O)c1Cl`, the IC50 in the assay with NCI-H520 stood at 6.5 nM; in the assay on SW780 it was 9 nM; in [1] it was 1.1 nM.

Consider `COc1ccc(Nc2ncc3c(n2)N(C2CCN(C(=O)/C=C/CN(C)C)CC2)C(=O)N(c2c(Cl)c(OC)cc(OC)c2Cl)C3)cc1`, for which the IC50 came out at 3 nM in the assay with NCI-H520, 0.3 nM in the assay with SW780 and 0.8 nM in [1].

As for `C=CC(=O)Nc1cccc(CN2C(=O)N(c3c(Cl)c(OC)cc(OC)c3Cl)Cc3cnc(NCCCCN(CC)CC)nc32)c1`, the IC50 came to 121 nM in the assay with NCI-H520, 277 nM in the assay with SW780 and 2.9 nM in assay [1].

In the case of `COc1cc(OC)c(Cl)c(N2Cc3cnc(NC4CCOC4)nc3N(C3CCN(C(=O)/C=C/CN(C)C)CC3)C2=O)c1Cl` (stereo not drawn), the IC50 with NCI-H520 is 70 nM; with SW780 it was 32 nM; in [1] it was 4 nM.

What is called IC50 is the point on the concentration scale where inhibition reaches its midpoint.
